Key:
Type in all cases: functional
[1] = system: Mus musculus; assay: L-1210 mouse leukemia life prolongation activity was measured as T/C (mean survival time of treated animals divided by the mean survival time of the controls times 100) at dose 40 mg/kg
In short: (§1)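 In vivo L-1210 leukemia in mice, run by NCI contractors by standard procedures. Two intraperitoneal doses given, on day 1 and day 5 of the study. Readout is mean survival time of treated animals over that of controls, ×100 (T/C).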

[2] = system: Mus musculus; assay: L-1210 mouse leukemia life prolongation activity was measured as T/C (mean survival time of treated animals divided by the mean survival time of the controls times 100) at dose 10 mg/kg; in short: as §1
[3] = system: Mus musculus; assay: L-1210 mouse leukemia life prolongation activity was measured as T/C (mean survival time of treated animals divided by the mean survival time of the controls times 100) at dose 80 mg/kg; in short: as §1
[4] = system: Mus musculus; assay: L-1210 mouse leukemia life prolongation activity was measured as T/C (mean survival time of treated animals divided by the mean survival time of the controls times 100) at dose 20 mg/kg; in short: as §1
[5] = system: Mus musculus; assay: L-1210 mouse leukemia life prolongation activity was measured as T/C (mean survival time of treated animals divided by the mean survival time of the controls times 100) at dose 5 mg/kg; in short: as §1
[6] = system: Mus musculus; assay: L-1210 mouse leukemia life prolongation activity was measured as T/C (mean survival time of treated animals divided by the mean survival time of the controls times 100) at dose 2.5 mg/kg; in short: as §1
[7] = system: Mus musculus; assay: L-1210 mouse leukemia life prolongation activity was measured as T/C(mean survival time of treated animals divided by the mean survival time of the controls times 100) at dose 2.5 mg/kg; in short: as §1
[8] = system: Mus musculus; assay: L-1210 mouse leukemia life prolongation activity was measured as T/C (mean survival time of treated animals divided by the mean survival time of the controls times 100) at dose 1.25 mg/kg; in short: as §1

Compound	T/C [1]	T/C [2]	T/C [3]	T/C [4]	T/C [5]	T/C [6]	T/C [7]	T/C [8]
CC[C@@](O)(C(=O)[O-])c1cc2n(c(=O)c1CO)Cc1cc3ccccc3nc1-2.[Na+]	181	126	215	167				
CC[C@]1(O)C(=O)OCc2c1cc1n(c2=O)Cc2cc3ccccc3nc2-1		118		132	114	114		
CC[C@@]1(O)C(=O)OCc2c1cc1n(c2=O)Cc2cc3ccccc3nc2-1 [CAMPTOTHECIN]		250			185		147	129

Reference: ChEMBL document CHEMBL1123574, “Plant antitumor agents. 28. Resolution of a key tricyclic synthon, 5'(RS)-1,5-dioxo-5'-ethyl-5'-hydroxy-2'H,5'H,6'H-6'-oxopyrano[3' ,4'- f]delta 6,8-tetrahydro-indolizine: total synthesis and antitumor activity of 20(S)- and 20(R)-camptothecin” (1987)
